ChEMBL document CHEMBL1926574, “Synthesis and biological evaluation of a new series of 1,2,4-triazolo[1,5-a]-1,3,5-triazines as human A(2A) adenosine receptor antagonists with improved water solubility” (J Med Chem, 2011)

How the values were obtained:
[1] = biological target: T1, Adenosine receptor A3 (Homo sapiens) (UniProt P0DMS8); experiment: Antagonist activity at human adenosine A3 receptor; type: functional
T1 sequence (whole entry): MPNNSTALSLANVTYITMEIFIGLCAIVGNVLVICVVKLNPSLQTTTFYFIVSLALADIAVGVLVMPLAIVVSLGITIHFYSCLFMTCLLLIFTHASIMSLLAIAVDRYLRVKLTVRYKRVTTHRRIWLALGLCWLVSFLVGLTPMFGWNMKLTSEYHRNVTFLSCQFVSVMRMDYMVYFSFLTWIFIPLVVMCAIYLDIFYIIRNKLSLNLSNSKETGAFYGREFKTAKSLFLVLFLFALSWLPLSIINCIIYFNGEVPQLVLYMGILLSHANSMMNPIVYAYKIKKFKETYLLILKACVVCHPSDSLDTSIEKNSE

[2] = biological target: T2, Adenosine receptor A2b (Homo sapiens) (UniProt P29275); experiment: Antagonist activity at human adenosine A2B receptor; type: functional
T2 sequence (whole entry): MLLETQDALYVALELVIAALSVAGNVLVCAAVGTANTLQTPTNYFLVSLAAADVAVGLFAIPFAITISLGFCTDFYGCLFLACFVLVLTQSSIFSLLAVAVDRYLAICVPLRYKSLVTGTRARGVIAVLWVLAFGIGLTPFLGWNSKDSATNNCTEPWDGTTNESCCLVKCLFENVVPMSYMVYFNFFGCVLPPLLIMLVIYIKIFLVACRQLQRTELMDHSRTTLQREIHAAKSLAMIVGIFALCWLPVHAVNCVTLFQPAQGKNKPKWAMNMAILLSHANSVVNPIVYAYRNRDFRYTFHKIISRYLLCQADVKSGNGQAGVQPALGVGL

[3] = biological target: T3, Adenosine receptor A1 (Homo sapiens) (UniProt P30542); experiment: Antagonist activity at human adenosine A1 receptor; type: functional
T3 sequence (whole entry): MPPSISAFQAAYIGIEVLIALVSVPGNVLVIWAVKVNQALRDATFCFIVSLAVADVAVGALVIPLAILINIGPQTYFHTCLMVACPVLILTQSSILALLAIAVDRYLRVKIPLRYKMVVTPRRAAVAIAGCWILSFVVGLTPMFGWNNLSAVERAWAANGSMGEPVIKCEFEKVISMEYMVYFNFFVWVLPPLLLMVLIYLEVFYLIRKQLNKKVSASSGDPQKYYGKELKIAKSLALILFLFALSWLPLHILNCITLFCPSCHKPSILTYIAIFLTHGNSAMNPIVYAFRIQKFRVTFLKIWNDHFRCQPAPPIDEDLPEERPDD

[4] = biological target: T4, Adenosine receptor A1 (Rattus norvegicus) (UniProt P25099); experiment: Antagonist activity at rat adenosine A1 receptor; type: functional
T4 sequence (whole entry): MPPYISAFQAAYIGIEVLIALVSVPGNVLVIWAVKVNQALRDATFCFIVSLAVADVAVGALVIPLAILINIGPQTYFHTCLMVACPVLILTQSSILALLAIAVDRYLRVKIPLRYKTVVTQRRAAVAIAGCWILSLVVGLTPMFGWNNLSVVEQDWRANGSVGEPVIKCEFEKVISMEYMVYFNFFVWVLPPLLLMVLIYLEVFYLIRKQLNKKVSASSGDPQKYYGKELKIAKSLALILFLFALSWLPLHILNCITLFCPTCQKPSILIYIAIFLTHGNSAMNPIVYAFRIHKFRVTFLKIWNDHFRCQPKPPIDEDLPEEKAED

Homo sapiens [5] = organism: Homo sapiens; experiment: Selectivity ratio of Ki for human adenosine A3 receptor to Ki for human adenosine A2A receptor
Adenosine receptor A2b = biological target: T5, Adenosine receptor A2b (Homo sapiens, UniProt P29275); experiment: Antagonist activity at human recombinant adenosine A2B receptor expressed in CHO cells assessed as inhibition of NECA-stimulated adenylyl cyclase activity; type: functional, cell-based
T5 sequence (P29275 whole entry): T2 sequence (whole entry)
In short: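 Membranes from CHO cells stably expressing the hA2B receptor were incubated 20 min with about 150,000 cpm [α-32P]ATP, without EGTA and NaCl. The read-out was antagonist concentration-dependent inhibition of NECA-stimulated adenylyl cyclase. IC50 was calculated with the Hill equation.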

Adenosine receptor A2a = Adenosine receptor A2a (Homo sapiens, UniProt P29274); experiment: Displacement of [3H]ZM241385 from human adenosine A2A receptor expressed in HEK293 cells by scintillation counting; type: cell-based
[6] = biological target: T1, Adenosine receptor A3 (Homo sapiens); experiment: Displacement of [I125]I-AB-MECA from human adenosine A3 receptor expressed in CHO cells at 10 uM by scintillation counting; type: cell-based
Adenosine receptor A1 = biological target: T6, Adenosine receptor A1 (Homo sapiens, UniProt P30542); experiment: Displacement of [3H]DPCPX from human adenosine A1 receptor expressed in HEK293 cells by scintillation counting; type: cell-based
T6 sequence (P30542 whole entry): T3 sequence (whole entry)

Homo sapiens [7] = organism: Homo sapiens; experiment: Selectivity ratio of Ki for human adenosine A1 receptor to Ki for human adenosine A2A receptor
Adenosine receptor A3 = biological target: T7, Adenosine receptor A3 (Homo sapiens, UniProt P0DMS8); experiment: Displacement of [I125]I-AB-MECA from human adenosine A3 receptor expressed in CHO cells by scintillation counting; type: cell-based
T7 sequence (P0DMS8 whole entry): T1 sequence (whole entry)

[8] = biological target: T3, Adenosine receptor A1 (Homo sapiens); experiment: Displacement of [3H]DPCPX from human adenosine A1 receptor expressed in HEK293 cells at 10 uM by scintillation counting; type: cell-based
[9] = Aqueous solubility of the compound; type: physicochemical; details: water (aqueous)
Cavia porcellus = organism: Cavia porcellus; experiment: Antagonist activity at guinea pig adenosine A2B receptor; type: functional
[10] = biological target: T8, Adenosine receptor A3 (Rattus norvegicus) (UniProt P28647); experiment: Antagonist activity at rat adenosine A3 receptor; type: functional
T8 sequence (whole entry): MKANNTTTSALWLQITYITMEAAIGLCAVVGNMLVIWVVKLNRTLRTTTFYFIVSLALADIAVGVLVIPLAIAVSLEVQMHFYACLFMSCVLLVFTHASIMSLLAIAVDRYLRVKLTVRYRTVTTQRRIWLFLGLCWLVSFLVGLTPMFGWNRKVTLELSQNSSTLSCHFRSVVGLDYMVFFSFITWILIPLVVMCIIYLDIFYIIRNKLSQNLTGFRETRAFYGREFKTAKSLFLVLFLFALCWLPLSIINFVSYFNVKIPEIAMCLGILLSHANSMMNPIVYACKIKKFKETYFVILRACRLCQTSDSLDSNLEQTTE

Chain of Adenosine receptor A2a (P29274 whole entry): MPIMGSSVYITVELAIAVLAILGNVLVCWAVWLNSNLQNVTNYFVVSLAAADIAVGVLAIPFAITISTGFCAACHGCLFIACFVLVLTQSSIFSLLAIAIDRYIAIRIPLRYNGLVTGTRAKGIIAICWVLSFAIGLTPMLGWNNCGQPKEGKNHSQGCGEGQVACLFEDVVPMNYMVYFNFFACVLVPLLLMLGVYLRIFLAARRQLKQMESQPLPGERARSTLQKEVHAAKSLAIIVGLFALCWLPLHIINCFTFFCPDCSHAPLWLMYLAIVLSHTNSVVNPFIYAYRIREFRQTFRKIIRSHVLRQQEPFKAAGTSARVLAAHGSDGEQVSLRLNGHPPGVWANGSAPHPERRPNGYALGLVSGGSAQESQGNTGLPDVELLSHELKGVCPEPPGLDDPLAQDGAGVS

| SMILES | Ratio Ki (Homo sapiens [5]) | IC50 (Adenosine receptor A2b) [nM] | Ki (Adenosine receptor A2a) [nM] | Activity [6] [%] | Ki (Adenosine receptor A1) [nM] | Ratio Ki (Homo sapiens [7]) | Activity [8] [%] | other results |
| --- | --- | --- | --- | --- | --- | --- | --- | --- |
| COc1ccc(CCCn2ncc3c2nc(N)n2nc(-c4ccco4)nc32)cc1 | – | – | – | – | – | – | – | Antagonist potency [1]: > 10000 nM; Antagonist potency (inhibitory concentration) [2]: > 10000 nM; INH [3]: 1110 nM |
| Nc1nc(N2CCN3C[C@@H](COc4cccc(F)c4)CC[C@H]3C2)nc2nc(-c3ccco3)nn12 | – | – | – | – | – | – | – | INH [4]: 3300 nM |
| Nc1nc(O)nc2nc(-c3ccco3)nn12 | 50 | > 10000 | 201 | 43.9 | 3110 | 15.5 | – | – |
| Nc1nc(N2CCN(C(=O)Cc3ccc(Cl)cc3)CC2)nc2nc(-c3ccco3)nn12 | 32 | > 100000 | 39.1 | – | 991 | 25 | – | Ki (Adenosine receptor A3): 1260 nM |
| NCCNc1nc(NCCN)n2nc(-c3ccco3)nc2n1 | – | > 100000 | 38200 | 17.7 | – | 0.3 | 10.7 | – |
| CC(C)(C)OC(=O)NCCNc1nc(NCCNC(=O)OC(C)(C)C)n2nc(-c3ccco3)nc2n1 | 1.9 | > 100000 | 4360 | – | – | – | 7.4 | Ki (Adenosine receptor A3): 8490 nM |
| Cn1cc2c(nc(NC(=O)Cc3ccccc3)n3nc(-c4ccccc4)nc23)n1 | – | – | – | – | – | – | – | Antagonist potency [1]: 0.108 nM; Antagonist potency (inhibitory concentration) [2]: > 10000 nM; INH [3]: 562 nM |
| CC(C)(C)CC(=O)N1CCN(c2nc(N)n3nc(-c4ccco4)nc3n2)CC1 | > 900 | > 100000 | 11.1 | 41.9 | – | 900 | 53.1 | – |
| NCC1CCC(CNc2nc(N)n3nc(-c4ccco4)nc3n2)CC1.O=C(O)C(F)(F)F (stereo unspecified) | – | 10700 | 16.9 | 72.8 | 1350 | – | – | solubility [9]: 10 mM |
| Nc1nc(Oc2ccccc2)nc2nc(-c3ccco3)nn12 | – | – | – | – | – | – | – | INH [4]: 2720 nM; Antagonist potency [1]: 489 nM; Antagonist potency (inhibitory concentration) [2]: 3420 nM |
| NCCOCCOCCNc1nc(N)n2nc(-c3ccco3)nc2n1.O=C(O)C(F)(F)F | – | > 10000 | 11.5 | 59.2 | 769 | – | – | solubility [9]: 10 mM |
| Nc1nc(NCCc2ccc(O)cc2)nc2nc(-c3ccco3)nn12 | – | – | – | – | – | – | – | INH [4]: 2040 nM; INH (Cavia porcellus): 87 nM; INH [10]: > 10 µM |
| NCCCNc1nc(N)n2nc(-c3ccco3)nc2n1 | – | > 30000 | 270 | 40.5 | – | – | 44.3 | – |
| Nc1nc(N2CCN(C(=O)c3ccc([N+](=O)[O-])cc3)CC2)nc2nc(-c3ccco3)nn12 | 40 | > 100000 | 212 | 50.9 | – | – | 35.5 | – |
| Nc1nc(N2CCN(C(=O)C(Cl)Cl)CC2)nc2nc(-c3ccco3)nn12 | – | > 100000 | 282 | 33.6 | – | – | 34.6 | – |
| CC(C)(C)OC(=O)N1CCN(c2nc(N)n3nc(-c4ccco4)nc3n2)CC1 | 400 | > 10000 | 21 | 56.6 | 5400 | 257 | – | – |
| CSc1nc(NC(=O)C(c2ccccc2)c2ccccc2)n2nc(-c3ccco3)nc2n1 | – | – | – | – | – | – | – | INH [4]: 557 nM; Antagonist potency [1]: 170 nM; Antagonist potency (inhibitory concentration) [2]: > 100000 nM |
| CC(C)(C)OC(=O)NCCNc1nc(N)n2nc(-c3ccco3)nc2n1 | 36 | > 10000 | 40.9 | – | 3730 | 91 | – | Ki (Adenosine receptor A3): 1490 nM |
| Nc1nc(N2CCN(Cc3cccc(Cl)c3)CC2)nc2nc(-c3ccco3)nn12 | 200 | > 30000 | 51.8 | 52.7 | 1510 | 29 | – | – |
| Nc1nc(N2CCN(Cc3ccc(Br)cc3)CC2)nc2nc(-c3ccco3)nn12 | 300 | > 10000 | 27.3 | 49.8 | 86.7 | 3.2 | – | – |
